Results taken from ChEMBL document CHEMBL2010787, “Design and synthesis of novel 5-phenyl-N-piperidine ethanone containing 4,5-dihydropyrazole derivatives as potential antitumor agents” (Eur J Med Chem, 2012).

What was measured:
MGC-803 = experiment: Cytotoxicity against human MGC803 cells after 48 hrs by MTT assay; assay type: functional, cell-based; conditions: MGC-803, 48 h
Summary of the method: (§1)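 Log-phase tumor cells grown in RPMI 1640 with 10% FBS, diluted to 3 × 10⁴ cells/mL, and seeded in 96-well plates. Plates were held 24 h at 37 °C in 5% CO₂, then compounds were added at preset concentrations (6 wells each), with 5-fluorouracil as positive reference. After 48 h exposure, MTT in PBS (2.5 mg/mL) was added for 4 h. Formazan was dissolved in DMSO and read at 570 nm. IC50 is the concentration giving 50% survival; results are the mean of three experiments in triplicate.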

Bcap37 = experiment: Cytotoxicity against human Bcap37 cells after 48 hrs by MTT assay; assay type: functional, cell-based; conditions: Bcap37, 48 h; summary of the method: as §1
SGC-7901 = experiment: Cytotoxicity against human SGC7901 cells after 48 hrs by MTT assay; assay type: functional, cell-based; conditions: SGC-7901, 48 h; summary of the method: as §1
[1] = molecular target: Telomerase reverse transcriptase (Homo sapiens, UniProt O14746); experiment: Inhibition of telomerase activity in human MGC803 cells after 24 hrs by TRAP-PCR-ELISA assay
Sequence of Telomerase reverse transcriptase (O14746 whole entry): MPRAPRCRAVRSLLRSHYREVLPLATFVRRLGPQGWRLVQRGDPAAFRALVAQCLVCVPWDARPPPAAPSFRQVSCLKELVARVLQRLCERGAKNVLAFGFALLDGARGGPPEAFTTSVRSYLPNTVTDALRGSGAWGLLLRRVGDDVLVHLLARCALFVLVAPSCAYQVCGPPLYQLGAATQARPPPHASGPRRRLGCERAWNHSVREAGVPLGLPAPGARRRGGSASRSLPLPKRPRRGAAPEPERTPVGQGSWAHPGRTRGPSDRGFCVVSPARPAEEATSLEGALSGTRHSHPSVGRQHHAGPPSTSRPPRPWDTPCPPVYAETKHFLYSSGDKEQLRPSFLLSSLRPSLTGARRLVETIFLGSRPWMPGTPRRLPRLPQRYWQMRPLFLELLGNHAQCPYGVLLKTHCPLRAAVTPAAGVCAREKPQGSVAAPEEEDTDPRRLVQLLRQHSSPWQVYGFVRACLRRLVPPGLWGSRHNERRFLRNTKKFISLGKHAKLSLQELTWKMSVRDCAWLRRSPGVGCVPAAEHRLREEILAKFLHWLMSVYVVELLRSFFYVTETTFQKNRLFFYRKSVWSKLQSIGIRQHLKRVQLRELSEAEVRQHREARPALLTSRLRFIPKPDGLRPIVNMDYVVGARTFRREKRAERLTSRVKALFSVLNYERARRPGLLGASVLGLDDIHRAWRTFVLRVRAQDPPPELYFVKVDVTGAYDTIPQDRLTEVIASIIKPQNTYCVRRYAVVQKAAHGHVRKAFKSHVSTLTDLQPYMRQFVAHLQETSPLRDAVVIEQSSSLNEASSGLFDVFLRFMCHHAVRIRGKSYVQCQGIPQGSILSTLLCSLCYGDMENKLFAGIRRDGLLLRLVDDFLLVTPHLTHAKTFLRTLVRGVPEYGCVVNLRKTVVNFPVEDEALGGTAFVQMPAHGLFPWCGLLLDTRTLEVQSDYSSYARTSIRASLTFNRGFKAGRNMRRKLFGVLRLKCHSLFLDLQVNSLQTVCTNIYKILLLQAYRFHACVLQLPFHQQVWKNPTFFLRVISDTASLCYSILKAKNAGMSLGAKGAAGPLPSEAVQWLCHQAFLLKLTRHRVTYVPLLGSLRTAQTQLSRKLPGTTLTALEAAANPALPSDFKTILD

SMILES	IC50 (MGC-803) [µM]	IC50 (Bcap37) [µM]	IC50 (SGC-7901) [µM]	IC50 [1] [µM]
O=C(CN1CCC(Br)CC1)N1N=C(c2cc3ccccc3oc2=O)CC1c1ccccc1 (stereo not given)	7.01	8.76	10.3	4.11
CC1=NN(C(=O)CN2CCC(C(F)(F)F)CC2)C(c2ccccc2O)C1 (stereo not given)	2.64	8.55	3.22	8.81
CC1=NN(C(=O)CN2CCC(O)CC2)C(c2ccccc2O)C1 (stereo not given)	4.12	18.7	5.71	9.11
CCC1CCCCN1CC(=O)N1N=C(c2cc3ccccc3oc2=O)CC1c1ccccc1 (stereo not given)	8.71	7.3	6	
CC1=NN(C(=O)CN2CCCCC2[N+](=O)[O-])C(c2ccccc2O)C1 (stereo not given)	28.3	32.3	30.7	42.1
CC1CCN(CC(=O)N2N=C(c3cc4ccccc4oc3=O)CC2c2ccccc2)CC1 (stereo not given)	3.01	6.57	4.7	2
CC1=NN(C(=O)CN2CCCCC2C)C(c2ccccc2O)C1 (stereo not given)	11.7	16.3	11.2	
CC1=NN(C(=O)CN2CCCCC2C(N)=O)C(c2ccccc2O)C1 (stereo not given)	38.8	41.1	39.2	
O=c1[nH]cc(F)c(=O)[nH]1 [FLUOROURACIL]	3.42	5.33	7.11	
CC[n+]1c(-c2ccccc2)c2cc(N)ccc2c2ccc(N)cc21 [HOMIDIUM BROMIDE]				2.47
CCC1CCCCN1CC(=O)N1N=C(C)CC1c1ccccc1O (stereo not given)	15.7	10.7	12.9	
CC1=NN(C(=O)CN2CCC(C)CC2)C(c2ccccc2O)C1 (stereo not given)	3.55	6.81	4.6	5.99
